Results taken from ChEMBL document CHEMBL1255347, “Multiclonal outbreak of Klebsiella pneumoniae producing extended-spectrum beta-lactamase CTX-M-2 and novel variant CTX-M-59 in a neonatal intensive care unit in Brazil” (2008).
In brackets after ≈: the same amount, converted by molar mass.

Columns and labels:
[1] = system: Escherichia coli; experiment: Antimicrobial activity against Escherichia coli str. K-12 substr. DH10B harboring plasmid CTX-M-59; assay type: functional; details: K-12 DH10B
Method in brief: (§1)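 blaCTX-M PCR products were cut with XbaI/BamHI and cloned into pBC-SK(−), then electroporated into E. coli DH10B. Transformants were selected on LB agar with ampicillin 50 μg/ml and chloramphenicol 30 μg/ml, and sequences were confirmed. These clones were used for β-lactam MICs, with and without clavulanic acid.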

[2] = system: Klebsiella pneumoniae; experiment: Antimicrobial activity against SHV-5 producing Klebsiella pneumoniae transconjugants/transformants with PFGE pulsotype D by Etest in presence of clavulanic acid; assay type: functional
Method in brief: (§2)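 The recipient was E. coli XL1-Blue Rifr NAr. Plasmids moved by broth mating, with transconjugants selected on LB agar containing ampicillin, rifampin and nalidixic acid, each at 50 μg/ml. Where mating failed, alkaline-lysis plasmid extracts were electroporated and selected on ampicillin 50 μg/ml. β-lactam MICs were read by Etest, with and without clavulanic acid.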

[3] = system: Escherichia coli; experiment: Antimicrobial activity against Escherichia coli str. K-12 substr. DH10B harboring plasmid CTX-M-2 in presence of clavulanic acid; assay type: functional; details: K-12 DH10B; method in brief: as §1
[4] = system: Klebsiella pneumoniae; experiment: Antimicrobial activity against CTX-M-59 and TEM-1 producing Klebsiella pneumoniae transconjugants/transformants with PFGE pulsotype G by Etest in presence of clavulanic acid; assay type: functional; method in brief: as §2
[5] = system: Klebsiella pneumoniae; experiment: Antimicrobial activity against SHV-5 producing Klebsiella pneumoniae with PFGE pulsotype D by Etest; assay type: functional
Method in brief: (§3)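 Clinical K. pneumoniae isolates from a neonatal ICU outbreak near São Paulo were typed by XbaI PFGE using Tenover criteria. Cultures were grown in LB broth at 37°C. Etest MICs followed the manufacturer's instructions, with cefotaxime and ceftazidime each tested with and without clavulanic acid.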

[6] = system: Klebsiella pneumoniae; experiment: Antimicrobial activity against SHV-5 producing Klebsiella pneumoniae transconjugants/transformants with PFGE pulsotype D by Etest; assay type: functional; method in brief: as §2
[7] = system: Klebsiella pneumoniae; experiment: Antimicrobial activity against CTX-M-59 producing Klebsiella pneumoniae with PFGE pulsotype C by Etest in presence of clavulanic acid; assay type: functional; method in brief: as §3
[8] = system: Klebsiella pneumoniae; experiment: Antimicrobial activity against CTX-M-2 producing Klebsiella pneumoniae with PFGE pulsotype I by Etest in presence of clavulanic acid; assay type: functional; method in brief: as §3
[9] = system: Klebsiella pneumoniae; experiment: Antimicrobial activity against CTX-M-2 producing Klebsiella pneumoniae with PFGE pulsotype F by Etest; assay type: functional
[10] = system: Klebsiella pneumoniae; experiment: Antimicrobial activity against CTX-M-2 and TEM-1 producing Klebsiella pneumoniae transconjugants/transformants with PFGE pulsotype J by Etest in presence of clavulanic acid; assay type: functional; method in brief: as §2
[11] = system: Klebsiella pneumoniae; experiment: Antimicrobial activity against CTX-M-2 producing Klebsiella pneumoniae with PFGE pulsotype B by Etest; assay type: functional; method in brief: as §3
[12] = system: Klebsiella pneumoniae; experiment: Antimicrobial activity against CTX-M-2 producing Klebsiella pneumoniae with PFGE pulsotype J by Etest in presence of clavulanic acid; assay type: functional; method in brief: as §3
[13] = system: Klebsiella pneumoniae; experiment: Antimicrobial activity against CTX-M-2 and TEM-1 producing Klebsiella pneumoniae transconjugants/transformants with PFGE pulsotype I by Etest in presence of clavulanic acid; assay type: functional; method in brief: as §2
[14] = system: Klebsiella pneumoniae; experiment: Antimicrobial activity against CTX-M-59 and TEM-1 producing Klebsiella pneumoniae transconjugants/transformants with PFGE pulsotype E by Etest in presence of clavulanic acid; assay type: functional; method in brief: as §2
[15] = system: Klebsiella pneumoniae; experiment: Antimicrobial activity against CTX-M-2 producing Klebsiella pneumoniae with PFGE pulsotype I by Etest; assay type: functional
[16] = system: Klebsiella pneumoniae; experiment: Antimicrobial activity against CTX-M-59 producing Klebsiella pneumoniae with PFGE pulsotype C by Etest; assay type: functional
[17] = system: Escherichia coli; experiment: Antimicrobial activity against Escherichia coli str. K-12 substr. DH10B harboring plasmid CTX-M-59 in presence of clavulanic acid; assay type: functional; details: K-12 DH10B; method in brief: as §1
[18] = system: Klebsiella pneumoniae; experiment: Antimicrobial activity against CTX-M-2 and TEM-1 producing Klebsiella pneumoniae transconjugants/transformants with PFGE pulsotype F by Etest in presence of clavulanic acid; assay type: functional; method in brief: as §2
[19] = system: Escherichia coli; experiment: Antimicrobial activity against Escherichia coli str. K-12 substr. DH10B harboring plasmid CTX-M-2; assay type: functional; details: K-12 DH10B; method in brief: as §1
[20] = system: Klebsiella pneumoniae; experiment: Antimicrobial activity against CTX-M-2 producing Klebsiella pneumoniae with PFGE pulsotype H by Etest; assay type: functional; method in brief: as §3
[21] = system: Klebsiella pneumoniae; experiment: Antimicrobial activity against CTX-M-2 producing Klebsiella pneumoniae with PFGE pulsotype F by Etest in presence of clavulanic acid; assay type: functional; method in brief: as §3
[22] = system: Klebsiella pneumoniae; experiment: Antimicrobial activity against CTX-M-2 producing Klebsiella pneumoniae with PFGE pulsotype A by Etest in presence of clavulanic acid; assay type: functional; method in brief: as §3
[23] = system: Klebsiella pneumoniae; experiment: Antimicrobial activity against CTX-M-59 producing Klebsiella pneumoniae with PFGE pulsotype E by Etest in presence of clavulanic acid; assay type: functional
Method in brief: (§4)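 MICs were determined by Etest strips following the manufacturer's instructions, using cefotaxime and ceftazidime each combined with clavulanic acid. The test strains were clinical NICU outbreak isolates confirmed as ESBL producers by disk diffusion. Pulsotypes were assigned by XbaI PFGE using Tenover relatedness criteria. Cultures were routinely grown in LB broth at 37°C.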

[24] = system: Klebsiella pneumoniae; experiment: Antimicrobial activity against CTX-M-2 producing Klebsiella pneumoniae with PFGE pulsotype B by Etest in presence of clavulanic acid; assay type: functional; method in brief: as §3
[25] = system: Klebsiella pneumoniae; experiment: Antimicrobial activity against CTX-M-2 producing Klebsiella pneumoniae with PFGE pulsotype A by Etest; assay type: functional; method in brief: as §3
[26] = system: Klebsiella pneumoniae; experiment: Antimicrobial activity against CTX-M-59 producing Klebsiella pneumoniae with PFGE pulsotype E by Etest; assay type: functional
[27] = system: Klebsiella pneumoniae; experiment: Antimicrobial activity against CTX-M-2 producing Klebsiella pneumoniae with PFGE pulsotype H by Etest in presence of clavulanic acid; assay type: functional
Method in brief: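 Etest strips used per manufacturer's instructions to read MICs of cefotaxime and ceftazidime, each with clavulanic acid, on clinical NICU K. pneumoniae outbreak isolates. Isolates were typed by XbaI PFGE using Tenover criteria and routinely grown in LB broth at 37°C.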

[28] = system: Klebsiella pneumoniae; experiment: Antimicrobial activity against CTX-M-2 producing Klebsiella pneumoniae with PFGE pulsotype J by Etest; assay type: functional
[29] = system: Klebsiella pneumoniae; experiment: Antimicrobial activity against CTX-M-59 producing Klebsiella pneumoniae with PFGE pulsotype G by Etest; assay type: functional; method in brief: as §3
[30] = system: Klebsiella pneumoniae; experiment: Antimicrobial activity against CTX-M-59 producing Klebsiella pneumoniae with PFGE pulsotype G by Etest in presence of clavulanic acid; assay type: functional; method in brief: as §4
[31] = system: Klebsiella pneumoniae; experiment: Antimicrobial activity against SHV-5 producing Klebsiella pneumoniae with PFGE pulsotype D by Etest in presence of clavulanic acid; assay type: functional
[32] = system: Klebsiella pneumoniae; experiment: Antimicrobial activity against CTX-M-2 and TEM-1 producing Klebsiella pneumoniae transconjugants/transformants with PFGE pulsotype H by Etest in presence of clavulanic acid; assay type: functional
[33] = system: Klebsiella pneumoniae; experiment: Antimicrobial activity against CTX-M-59 and TEM-1 producing Klebsiella pneumoniae transconjugants/transformants with PFGE pulsotype C by Etest in presence of clavulanic acid; assay type: functional; method in brief: as §2
[34] = system: Klebsiella pneumoniae; experiment: Antimicrobial activity against CTX-M-2 and TEM-1 producing Klebsiella pneumoniae transconjugants/transformants with PFGE pulsotype B by Etest in presence of clavulanic acid; assay type: functional; method in brief: as §2
[35] = system: Escherichia coli; experiment: Antimicrobial activity against CTX-M-2 and TEM-1 producing Escherichia coli transconjugants/transformants with PFGE pulsotype A by Etest in presence of clavulanic acid

CO/N=C(\C(=O)N[C@@H]1C(=O)N2C(C(=O)O)=C(COC(C)=O)CS[C@H]12)c1csc(N)n1 [CEFOTAXIME]
MIC [1]: 96 µg/mL (≈ 211 µM) | MIC [2]: 0.47 µg/mL | MIC [3]: 0.094 µg/mL | MIC [4]: 0.19 µg/mL | MIC [5]: 48 µg/mL (≈ 105 µM) | MIC [6]: 12 µg/mL (≈ 26.3 µM) | MIC [7]: 0.094 µg/mL | MIC [8]: 0.094 µg/mL | MIC [9]: > 256 µg/mL | MIC [10]: 0.125 µg/mL | MIC [11]: > 256 µg/mL | MIC [12]: 0.094 µg/mL | MIC [13]: 0.125 µg/mL | MIC [14]: 0.25 µg/mL | MIC [15]: > 256 µg/mL | MIC [16]: > 256 µg/mL | MIC [17]: 0.094 µg/mL | MIC [18]: 0.125 µg/mL | MIC [19]: 128 µg/mL (≈ 281 µM) | MIC [20]: > 256 µg/mL | MIC [21]: 0.094 µg/mL | MIC [22]: 0.094 µg/mL | MIC [23]: 0.125 µg/mL | MIC [24]: 0.094 µg/mL | MIC [25]: > 256 µg/mL | MIC [26]: > 256 µg/mL | MIC [27]: 1 µg/mL | MIC [28]: > 256 µg/mL | MIC [29]: > 256 µg/mL | MIC [30]: 0.5 µg/mL | MIC [31]: 0.047 µg/mL | MIC [32]: 0.94 µg/mL | MIC [33]: 0.19 µg/mL | MIC [34]: 0.094 µg/mL | MIC [35]: 0.094 µg/mL
